CDK5 inh – blocks human CDK5/p35 kinase activity; 330,000 tested, 0.01% active; Recombinant CDK5/p35, ADP-Glo luminescence, 60 min; inhibition, % at 10 µM;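 active means highest replicate inhibition of at least 50% and at least 75% of replicates reaching 50%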;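 further: plate controls were DMSO neutral control for no effect and GW8510 at 10 µM for full effect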
Target sequence (Q00535 whole entry, looked up): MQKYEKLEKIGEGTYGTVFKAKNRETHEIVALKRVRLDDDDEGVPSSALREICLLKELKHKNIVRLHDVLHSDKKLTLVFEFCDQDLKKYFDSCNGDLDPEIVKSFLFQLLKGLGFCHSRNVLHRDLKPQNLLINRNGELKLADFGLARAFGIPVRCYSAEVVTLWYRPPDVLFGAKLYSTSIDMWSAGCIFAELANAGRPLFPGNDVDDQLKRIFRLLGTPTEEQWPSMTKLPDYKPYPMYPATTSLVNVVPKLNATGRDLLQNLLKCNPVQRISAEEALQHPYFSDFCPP
Target sequence (Q15078 whole entry, looked up): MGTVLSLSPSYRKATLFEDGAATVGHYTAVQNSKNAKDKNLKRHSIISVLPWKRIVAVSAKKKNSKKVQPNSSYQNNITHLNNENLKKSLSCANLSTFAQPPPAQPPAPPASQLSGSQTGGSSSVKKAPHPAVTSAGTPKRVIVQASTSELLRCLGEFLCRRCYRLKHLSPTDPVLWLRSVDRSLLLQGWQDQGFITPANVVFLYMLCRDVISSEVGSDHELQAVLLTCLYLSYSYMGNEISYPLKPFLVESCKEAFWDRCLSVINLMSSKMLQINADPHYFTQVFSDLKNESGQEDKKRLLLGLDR
S100A4 MyoIIA – inhibitors of human S100A4 binding to myosin IIA peptide; 360,000 tested, 0.14% active; AID 652163; inhibition, % at 10.7 µM; P26447; S100A4/TAMRA-MyoIIA peptide fluorescence polarization;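 active means mean inhibition of at least 70% across replicates, with every replicate also reaching that level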
Target sequence (P26447 whole entry, looked up): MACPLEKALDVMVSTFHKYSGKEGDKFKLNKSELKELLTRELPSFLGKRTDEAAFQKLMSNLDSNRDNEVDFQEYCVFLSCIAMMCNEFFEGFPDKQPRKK
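assay system = human S100A4 monomer with TAMRA-labelled myosin IIA peptide | also added = labelled myosin peptide probe, 5 nM | incubation = 5 min between mix addition and reading | control set = DMSO and TFP controls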
C2C12 statin – suppression of simvastatin myotoxicity; AID 602340; 330,000 tested, 0.78% active; C2C12 myotubes + simvastatin, ATP luminescence, 48 h; scaled: DMSO 0, geranylgeraniol control 100; rescue of ATP level, % at 7.49 µM;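 active means mean ATP rescue above about 67%, or every replicate alone reaching that limit, limit read from the data, passing the limit was not always enough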;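 further: myotubes were challenged with 10 µM simvastatin during compound exposure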
CAL PDZ FP-1 – inhibitors of human CAL PDZ peptide binding; Q9HD26; 330,000 tested, 0.02% active; inhibition, % at 20 µM; purified CAL PDZ, TMR-peptide fluorescence polarization, 1 h;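 active means highest replicate inhibition of at least 40%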;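 further: plate controls were DMSO neutral control wells for no effect and unlabeled competitor peptide control wells for full effect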
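Test system: tagged CAL PDZ domain / Buffer or medium: sodium phosphate/NaCl buffer pH 7.4 with TCEP, IgG, Thesit / Reagent: TMR-labelled reporter peptide T*-PRC34 bound in PDZ groove / Compound dosing: single point, 20 µM / Schedule: 1 h incubation at room temperature before polarization reading / Technique: fluorescence polarization (mP) / Benchmarks: unlabelled peptide, DMSO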
dFosB act-1 – activators of mouse delta FosB homodimer; purified delta FosB, TAMRA-CDK5 oligo fluorescence polarization; percent of positive-control signal above neutral wells; activation, % at 25 µM; 340,000 tested, 0.99% active;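 active means mean activation above about 17%, with every replicate also reaching it, limit read from the data, passing the limit was not always enough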
CAL PDZ FP-2 – blocks peptide binding to the human CAL PDZ domain; 300,000 tested, 0.92% active; inhibition, % at 24.9 µM; purified CAL PDZ, TMR-peptide fluorescence polarization, 1 h; AID 602252; Q9HD26;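 active means mean inhibition of at least 30% with at least half of replicates also reaching 30%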;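 further: 0% = DMSO neutral control and 100% = excess unlabeled competitor peptide PRC23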
dFosB act-2 – activators of mouse delta FosB homodimer DNA binding | shares compounds with dFosB act-1 | purified delta FosB, TAMRA-CDK5 oligo fluorescence polarization; normalised: neutral wells 0, positive control 100 | activation, % at 24.9 µM | 2,400 tested, under 10 active | AID 588690;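 active means highest replicate activation at or above 34% and every replicate reaching that threshold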;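 further: higher polarization means more probe DNA bound by delta FosB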
* marks the source's active call; other numbers are inactive results. The list is not random: actives were taken first. Their share in the collection is about 2%.

Results for C=CCNC(=O)/C(=C/c1cn(-c2ccccc2)nc1-c1cccc([N+](=O)[O-])c1)NC(=O)c1ccccc1 ?
CDK5 inh: 0.5; CAL PDZ FP-1: -0.2; dFosB act-1: 19.4*; CAL PDZ FP-2: -0.8; dFosB act-2: 4.8

How did CN(C)CCN(C(=O)/C=C/c1cccs1)c1nc2c(F)cc(F)cc2s1 do in these assays?
CDK5 inh: 2.9; CAL PDZ FP-1: -0.8; dFosB act-1: 53.1*; CAL PDZ FP-2: 1.0; dFosB act-2: 4.4

What do the screens show for `CCOc1cccc2sc(NC(=O)c3ccc(Br)s3)nc12`?
CDK5 inh: -2.1; S100A4 MyoIIA: -0.2; C2C12 statin: -35.3; CAL PDZ FP-1: -1.4; dFosB act-1: 32.8*; dFosB act-2: 7.0

Results for CCOC(=O)c1cccc(NC(=O)CN2C(=O)C3C4C=CC(C4)C3C2=O)c1 (stereo not given) ?
CDK5 inh: -0.6; C2C12 statin: -7.8; CAL PDZ FP-1: -0.7; dFosB act-1: -4.6; CAL PDZ FP-2: -2.0

Results for OCCNc1nc(-c2ccccc2)c2cc(Br)ccc2n1 ?
CDK5 inh: -0.3; S100A4 MyoIIA: 2.2; C2C12 statin: -12.2; CAL PDZ FP-1: -25.1; dFosB act-1: -7.5; CAL PDZ FP-2: -2.0

What do the screens show for `CCOc1ccc(CCN2C(=S)N([C@@H](CC(C)C)CN3CCCC3CN3C(=S)NC[C@@H]3Cc3ccc(O)cc3)C[C@@H]2Cc2ccc(O)cc2)cc1` (stereo not given in full)?
CDK5 inh: 0.3; S100A4 MyoIIA: -5.6; C2C12 statin: 5.1; CAL PDZ FP-1: -1.5; dFosB act-1: 51.0*; CAL PDZ FP-2: -0.5; dFosB act-2: 1.4

Results for Fc1ccc(-c2noc(-c3ccc4c(c3)CCO4)n2)cc1 ?
CDK5 inh: 0.8; S100A4 MyoIIA: 21.0; C2C12 statin: -2.2; CAL PDZ FP-1: -2.1; dFosB act-1: 27.7*; dFosB act-2: 3.2

Results for CC1=C(c2ccccc2)CCC1=O ?
CDK5 inh: -1.0; S100A4 MyoIIA: -4.3; C2C12 statin: 6.8; CAL PDZ FP-1: 1.4; dFosB act-1: 4.2; CAL PDZ FP-2: -2.3

Results for N#C/C(=C\c1ccc[nH]1)C(=O)Nc1ccccc1Cl ?
CDK5 inh: 0.0; S100A4 MyoIIA: 4.1; C2C12 statin: 18.7; CAL PDZ FP-1: -0.4; dFosB act-1: 65.7*; CAL PDZ FP-2: -1.6; dFosB act-2: 2.8

Results for CCOC(=O)c1sc(NC(=O)CN2C(=O)c3cccc4cccc(c34)C2=O)nc1C ?
CDK5 inh: -0.1; C2C12 statin: 5.5; CAL PDZ FP-1: -3.3; dFosB act-1: 47.3*; CAL PDZ FP-2: -4.4; dFosB act-2: -5.9

How did Cc1sc2nc(SCC(=O)Nc3ccccc3F)[nH]c(=O)c2c1C do in these assays?
CDK5 inh: 0.0; S100A4 MyoIIA: 25.6; C2C12 statin: 13.2; CAL PDZ FP-1: -2.1; dFosB act-1: 22.5*; CAL PDZ FP-2: -0.6; dFosB act-2: 0.2

How did O=C(Nc1cc(Cl)ccc1O)c1cc2n(n1)C(C(F)(F)F)CC(c1ccc3c(c1)OCO3)N2 (stereo not given) do in these assays?
CDK5 inh: 0.6; CAL PDZ FP-1: 0.1; dFosB act-1: 6.1; CAL PDZ FP-2: -8.1

What do the screens show for `Cc1ccc(Cn2ccc(NC(=O)c3cc(-c4cccc(Cl)c4)on3)n2)cc1`?
CDK5 inh: -1.4; S100A4 MyoIIA: 0.2; CAL PDZ FP-1: -3.6; dFosB act-1: -5.4

Results for O=C(NCC1CCCO1)c1ccc2c(=O)n(Cc3cccc(Br)c3)c(=S)[nH]c2c1 (stereo not given) ?
CDK5 inh: 1.8; S100A4 MyoIIA: 2.4; C2C12 statin: -38.9; CAL PDZ FP-1: -0.1; dFosB act-1: 44.4*; CAL PDZ FP-2: 9.1; dFosB act-2: -3.6

What do the screens show for `Cc1ccccc1S(=O)(=O)N1C[C@H]2[C@@H](c3ccccc31)[C@H](CO)N2C(=O)CC1CC1`?
S100A4 MyoIIA: 2.8; C2C12 statin: -20.2

How did COc1ccc([N+](=O)[O-])cc1/C=N/NC(=O)c1nonc1N do in these assays?
CDK5 inh: 0.6; S100A4 MyoIIA: 0.9; C2C12 statin: -2.0; CAL PDZ FP-1: 0.4; dFosB act-1: 10.1; CAL PDZ FP-2: 13.5

Results for COc1ccccc1NC(=O)NNC(=O)COc1ccc2ccccc2c1 ?
CDK5 inh: 0.2; S100A4 MyoIIA: 24.5; C2C12 statin: -6.3; CAL PDZ FP-1: -1.4; dFosB act-1: 20.9*; CAL PDZ FP-2: -3.3; dFosB act-2: 1.6

Results for Cc1cccc(OCC(=O)N/N=C\C=C\c2ccc3c(c2)OCO3)c1C ?
CDK5 inh: -3.8; C2C12 statin: -2.5; CAL PDZ FP-1: 0.5; dFosB act-1: 38.1*; dFosB act-2: 1.0

What do the screens show for `N#Cc1ccccc1Cn1c(=O)n(CCCC(=O)NCc2ccc3c(c2)OCO3)c(=O)c2ccccc21`?
CDK5 inh: 0.1; CAL PDZ FP-1: 0.0; dFosB act-1: 0.7; CAL PDZ FP-2: 1.6

What do the screens show for `COc1cc(/C=C/C(=O)Nc2cccnc2)cc(OC)c1OC`?
CDK5 inh: 0.0; S100A4 MyoIIA: -1.6; C2C12 statin: -22.9; CAL PDZ FP-1: -3.4; dFosB act-1: 17.9*; CAL PDZ FP-2: -13.3; dFosB act-2: 5.0

What do the screens show for `CCOC(=O)NC(=O)/C(C#N)=C\NNc1ncc(C(F)(F)F)cc1Cl`?
CDK5 inh: 0.4; S100A4 MyoIIA: -4.4; CAL PDZ FP-1: -0.2; dFosB act-1: 1.0; CAL PDZ FP-2: 0.5

How did CCOc1ccc(/C=C/C(O)=C2/C(=O)NC3(C)CC2c2ccccc2O3)cc1OC (stereo not given) do in these assays?
CDK5 inh: 0.2; S100A4 MyoIIA: 6.8; C2C12 statin: -11.7; CAL PDZ FP-1: 0.1; dFosB act-1: 2.3; CAL PDZ FP-2: -4.5

What do the screens show for `COc1ccc(/C=C/c2nc3ccccc3n2Cc2ccccc2OC)cc1`?
CDK5 inh: 1.6; S100A4 MyoIIA: -13.0; CAL PDZ FP-1: -0.4; dFosB act-1: 25.0*; CAL PDZ FP-2: -5.3; dFosB act-2: 0.5

What do the screens show for `CC(C)NC(=O)Nc1cccc2c1O[C@@H](CN(C)Cc1ccc(Oc3ccccc3)cc1)[C@@H](C)CN([C@H](C)CO)C2=O`?
S100A4 MyoIIA: -0.2; C2C12 statin: 30.8

From PubChem BioAssay
